Assay results from ChEMBL document CHEMBL1132418, “Structure-immunosuppressive activity relationships of new analogues of 15-deoxyspergualin. 1. Structural modifications of the hydroxyglycine moiety” (1999).

How the values were obtained:
Assay type in all cases: functional
[1] = system: Mus musculus; assay: In vivo immunosuppressive activity in mouse GVHD (graft-versus-host disease) model and the mean survival days evaluated (dose of 3 mg/kg)
How it was run: (§1)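 Mouse GVHD model. Compounds were dissolved in aqueous solution and given i.p. on days 1 to 10 (day 6 omitted), first at 3 mg/kg/day and then at 1 mg/kg/day. Survival was followed to day 60 after cell injection and reported as mean survival in days ± deviation.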

[2] = system: Rattus norvegicus; assay: Compound (6 mg/kg) is evaluated for prevention of graft rejection after heart allotransplantation in the Dark Agouti to Lewis rat combination.
How it was run: (§2)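 Dark Agouti donor hearts transplanted into Lewis rat recipients (fully histoincompatible; high-responder recipient). Compounds given daily i.p. at 6 mg/kg/day for 10 days, starting 1 day after surgery. Graft survival recorded for each animal in days and reported as mean ± SD, with a statistical comparison against controls.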

[3] = system: Mus musculus; assay: In vivo immunosuppressive activity at a dose of 1 mg/kg in mouse GVHD (graft-versus-host disease) model and the mean survival days evaluated.; how it was run: as §1
[4] = organism: Rattus norvegicus; assay: Compound is evaluated for prevention of graft rejection after heart allotransplantation in the dark agouti Lewis rat combination.; how it was run: as §2

Structure (SMILES) | Mean survival [1] | further results
NCCCNCCCCNC(=O)C(OCc1ccccc1)C(=O)NCCCCCCN=C(N)N (configuration not stated) | 14 days | –
NCCCNCCCCNC(=O)OCCC(=O)NCCCCCCN=C(N)N | 13 days | –
CC(C)(C(=O)NCCCCCCN=C(N)N)C(=O)NCCCCNCCCN | 15 days | –
NCCCNCCCCNC(=O)C(=O)NCCCCCCN=C(N)N | 34 days | Mean survival [2]: 12 days; Mean survival [3]: 53 days
CN(CC(=O)NCCCCCCN=C(N)N)C(=O)NCCCCNCCCN | 17 days | –
NCCCNCCCCNC(=O)C(F)C(=O)NCCCCCCN=C(N)N (configuration not stated) | 60 days | Mean survival [3]: 18 days
NCCCNCCCCNC(=O)C(O)CC(=O)NCCCCCCN=C(N)N (configuration not stated) | 15 days | –
NCCCNCCCCNC(=O)NCC(=O)NCCCCCCN=C(N)N | 48 days | Mean survival [4]: 12 days; Mean survival [3]: 42 days
NCCCNCCCCNC(=O)SCC(=O)NCCCCCCN=C(N)N | 17 days | –
NCCCNCCCCNC(=O)C(N)C(=O)NCCCCCCN=C(N)N (configuration not stated) | 16 days | –
NCCCNCCCCNS(=O)(=O)CC(=O)NCCCCCCN=C(N)N | 15 days | –
NCCCNCCCCCC(=O)NCC(=O)NCCCCCCN=C(N)N | 18 days | –
CN(CCCCCCN=C(N)N)C(=O)COC(=O)NCCCCNCCCN | 14 days | –
NCCCNCCCCNC(=O)CC(=O)NCCCCCCN=C(N)N | 52 days | Mean survival [2]: 9 days; Mean survival [3]: 53 days
NCCCNCCCCNC(=O)C(Cc1ccccc1)C(=O)NCCCCCCN=C(N)N (configuration not stated) | 16 days | –
COC(C(=O)NCCCCCCN=C(N)N)C(=O)NCCCCNCCCN (configuration not stated) | 55 days | Mean survival [3]: 27 days
NCCCNCCCCNC(=O)CCCCCCCCCN=C(N)N | 16 days | –
CC(C(=O)NCCCCCCN=C(N)N)C(=O)NCCCCNCCCN (configuration not stated) | 16 days | –
N=C(N)NCCCCCCNC(=O)COC(=O)NCCCCNCCCN [TRESPERIMUS] | 58 days | Mean survival [2]: 54 days; Mean survival [3]: 46 days
NCCCNCCCCNC(=O)COC(=O)NCCCCCCN=C(N)N | 13 days | –
NCCCNCCCCNC(=O)NCCC(=O)NCCCCCCN=C(N)N | 15 days | –

Structure (SMILES) | Mean survival [1] | further results
CN(CCCCNCCCN)C(=O)CC(=O)NCCCCCCN=C(N)N | 12 days | –
NCCCNCCCCNC(=O)/C=C\C(=O)NCCCCCCN=C(N)N | 17 days | –
CC(=O)NC(C(=O)NCCCCCCN=C(N)N)C(=O)NCCCCNCCCN (configuration not stated) | 16 days | –
NCCCNCCCCNC(=O)/C=C/C(=O)NCCCCCCN=C(N)N | 17 days | –
NCCCNCCCCOC(=O)NCNC(=O)CCCCCCN=C(N)N | 58 days | Mean survival [3]: 32 days
CN(CCCCNCCCN)C(=O)OCC(=O)NCCCCCCN=C(N)N | 15 days | –
CN(CCCCCCN=C(N)N)C(=O)CC(=O)NCCCCNCCCN | 14 days | –
N=C(N)NCCCCCCC(=O)NC(O)C(=O)NCCCCNCCCN (configuration not stated) [GUSPERIMUS] | 57 days | Mean survival [2]: 38 days; Mean survival [3]: 38 days
NCCCNCCCCNC(=O)C(C(=O)NCCCCCCN=C(N)N)c1ccccc1 (configuration not stated) | 19 days | –
NCCCNCCCCOC(=O)NCC(=O)NCCCCCCN=C(N)N | 48 days | Mean survival [3]: 55 days
CCC(C(=O)NCCCCCCN=C(N)N)C(=O)NCCCCNCCCN (configuration not stated) | 19 days | –
NCCCNCCCCNCCC(=O)NCCCCCCN=C(N)N | 13 days | –
NCCCNCCCCNC(=O)CNC(=O)NCCCCCCN=C(N)N | 24 days | –
COC(OC)(C(=O)NCCCCCCN=C(N)N)C(=O)NCCCCNCCCN | 12 days | –
NCCCNCCCCNC(=O)CCC(=O)NCCCCCCN=C(N)N | 16 days | –
NCCCNCCCCNC(=O)C(CO)(CO)C(=O)NCCCCCCN=C(N)N | 17 days | –
NCCCNCCCCNC(=O)OCCNCCCCCCN=C(N)N | 34 days | –
NCCCNCCCCC(=O)NCC(=O)NCCCCCCN=C(N)N | 22 days | –
NCCCNCCCCNC(=O)C(O)C(=O)NCCCCCCN=C(N)N (configuration not stated) | 53 days | Mean survival [2]: 33 days; Mean survival [3]: 12 days
NCCCNCCCCNC(=O)CCCC(=O)NCCCCCCN=C(N)N | 15 days | –
